Test [1] in a line: Her2 expression decrease, cell viability multiplex – SKBR3 breast tumor cells, AlphaScreen, ATP viability, primary screen (AID 461;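 active = Her2 level under about 52% in both replicate screens, with viability over 70% of control, limit read from the data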;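 as to Her2 level: lower value means less Her2 protein in the cells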;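 as to viability: percent of carrier control wells set as 100% viability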). Conditions: SKBR3 Her2 protein level, 18-24 h, measured here: SKBR3 viability, ATP luminescence, at 10 µM.
Test [2] has as its target Receptor tyrosine-protein kinase erbB-2 (Homo sapiens) (UniProt P04626). The test is described as above. Particulars: 18-24 h, at 10 µM, stronger effect = lower value.
Test [3] is described as follows: reduced viability of SK-BR-3 breast cancer cells – cell-based, 24 h, human, pilot screen (AID 572;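 active = viability at or below 10% of carrier control in both of two separate runs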;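 also: compound exposure lasted between 18 and 24 h rather than exactly 24 h; 100% = carrier-treated control wells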). Conditions: SK-BR-3 viability, CellTiter-Glo luminescence, at 10 µM, stronger effect = lower value. A general note: In ATP-based viability assays light output follows the ATP content of the culture.
A short description of test [4]: HUVEC growth inhibition – cell-based, human, primary screen (AID 575;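 active = viability at or below 30% in both replicate assays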;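 also: 100% = median of untreated cell wells with 0.1% DMSO on each plate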). Particulars: HUVEC proliferation, CellTiter-Glo luminescence, 72 h; at 10 µM; stronger effect = lower value. The method, boiled down: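 material = primary HUVEC, no more than 12 passages | input = 1250 cells per well | controls = vehicle and MePR control wells | measured by = CTG luminescence | times = 72 h compound incubation | format = collagen-coated 384-well format | read-out = % viability vs DMSO wells | doses = single 10 µM dose, 0.1% DMSO, from 5x medium stock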

Test [5] can be described thus: H69AR cell proliferation blockers – human, duplicate replicates, primary screen (AID 580).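 Also: 100% = mean luminescence of untreated wells and 0% = no signal.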 Conditions: H69AR lung tumor cells viability, ATP luminescence, 72 h; at 10 µM; stronger effect = lower value.
A short description of test [6]: MRP1 drug-resistance reversers in H69AR cells – cell-based, doxorubicin co-treatment, pilot screen (AID 601;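 active = viability loss from added drug above about 55%, and viability with drug at most 40%, in both replicates, limit read from the data, passing the limit was not always enough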). Conditions: CellTiter-Glo, 72 h, at 10 µM; for differential viability (reversal): stronger effect = higher value.
The nature of test [7]: yeast transport mutant growth inhibition pilot in 384-well plates, post-Golgi transport modulator project (AID 636; in the data active = inhibition above about 31%). Particulars: absorbance 615 nm, about 18 h, stronger effect = higher value.
Test [8] is described as follows: growth suppression of yeast trafficking mutant, preliminary HTS, modulators of trafficking downstream of Golgi apparatus project, 1536-format plate, OD 615 nm (AID 637; in the data active = inhibition above about 30%). Conditions: yeast transport mutant growth, absorbance 615 nm, 18 h; stronger effect = higher value.
The mark [9] stands for this setting: H69AR cells + 2 uM doxorubicin, measured here: viability with 2 uM doxorubicin, stronger effect = lower value.
The mark [10] stands for this setting: H69AR cells, compound alone cytotoxicity.

Active and inactive are the calls of the source.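 The calls were made as follows, unless noted: active = viability at or under a set limit in both replicates, limit being median viability minus 3 SD (cut at about 48% in these data, passing the limit was not always enough); inconclusive = at or under the limit in just one replicate; inactive = at or above the limit in both replicates.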

Sequence of Receptor tyrosine-protein kinase erbB-2 (Homo sapiens) (P04626 whole entry, looked up): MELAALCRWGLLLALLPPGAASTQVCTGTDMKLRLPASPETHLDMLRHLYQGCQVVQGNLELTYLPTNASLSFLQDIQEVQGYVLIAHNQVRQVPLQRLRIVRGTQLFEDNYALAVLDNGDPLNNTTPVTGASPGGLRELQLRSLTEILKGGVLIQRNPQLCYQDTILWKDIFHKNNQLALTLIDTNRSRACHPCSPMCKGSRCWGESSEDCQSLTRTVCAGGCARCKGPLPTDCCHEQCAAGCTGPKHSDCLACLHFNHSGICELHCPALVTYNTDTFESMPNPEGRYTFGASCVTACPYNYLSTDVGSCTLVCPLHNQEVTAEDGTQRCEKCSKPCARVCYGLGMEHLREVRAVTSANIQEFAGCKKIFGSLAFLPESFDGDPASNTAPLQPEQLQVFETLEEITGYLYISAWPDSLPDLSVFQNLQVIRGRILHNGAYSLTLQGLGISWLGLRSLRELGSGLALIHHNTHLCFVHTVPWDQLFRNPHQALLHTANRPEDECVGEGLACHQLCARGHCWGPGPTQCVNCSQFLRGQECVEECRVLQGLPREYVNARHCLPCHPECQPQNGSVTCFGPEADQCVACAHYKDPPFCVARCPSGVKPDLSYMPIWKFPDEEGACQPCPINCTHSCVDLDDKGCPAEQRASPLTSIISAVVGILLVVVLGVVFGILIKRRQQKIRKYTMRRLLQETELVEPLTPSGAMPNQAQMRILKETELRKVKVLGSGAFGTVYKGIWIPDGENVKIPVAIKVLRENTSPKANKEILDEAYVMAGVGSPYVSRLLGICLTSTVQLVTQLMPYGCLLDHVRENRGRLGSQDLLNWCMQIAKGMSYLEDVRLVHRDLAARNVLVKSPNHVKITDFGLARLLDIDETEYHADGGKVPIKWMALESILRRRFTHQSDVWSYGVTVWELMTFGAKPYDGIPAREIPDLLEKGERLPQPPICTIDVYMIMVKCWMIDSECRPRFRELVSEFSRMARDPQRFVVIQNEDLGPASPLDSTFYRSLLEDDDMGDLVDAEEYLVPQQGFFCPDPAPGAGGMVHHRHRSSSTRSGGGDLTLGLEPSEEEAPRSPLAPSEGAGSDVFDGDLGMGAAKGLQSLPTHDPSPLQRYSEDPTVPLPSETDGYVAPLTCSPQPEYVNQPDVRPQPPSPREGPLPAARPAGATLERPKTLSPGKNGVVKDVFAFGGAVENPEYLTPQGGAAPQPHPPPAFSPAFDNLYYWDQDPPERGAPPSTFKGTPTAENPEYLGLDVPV

By viability is commonly meant a read-out of living cells in per cent, often relative to untreated cells. The inhibition is the change of the read-out against control, counted positive when it falls. Turning to `CCc1nc2c(cnn2-c2ccc(Cl)cc2)c(=O)n1-c1ccc2c(c1)OCCO2`, the viability in test [1] is 90%; in test [3], 90% (inactive); in test [4] it was 83.3% (inactive); in test [5], 83.6% (inactive); in test [6] (setting [9]), 88%; in test [6] (setting [10]), 83.6%. Besides, the Her2 level in test [2] is 86.5% (inactive). For the same molecule, in test [6] (H69AR cells + 2 uM doxorubicin), the differential viability (reversal) was -4.38% (inactive). The inhibition in test [7] is 0.79% (inactive); in test [8] it was -5.97% (inactive).
With `CCN(CC)Cc1nc2c(c(=O)[nH]1)C1(CCCCC1)Cc1ccccc1-2`, the viability in test [1] is 87%; in test [3] it was 87% (inactive); in test [4], 93.6% (inactive); in test [5], 72.8% (inactive); in test [6] (setting [9]) it was 91.7%; in test [6] (setting [10]), 72.8%. Also, in test [2], the Her2 level is 82.5% (inactive). The differential viability (reversal) in test [6] (H69AR cells + 2 uM doxorubicin) is -18.9% (inactive). The results for the inhibition in test [7] and in test [8] were -5.07% (inactive) and 0.16% (inactive), respectively.
For the molecule `CCn1c(=N)n(CC(O)c2ccco2)c2ccccc21` (stereo not given), the viability in test [1] was 94.5%; in test [3] it was 94.5% (inactive); in test [4], 116% (inactive); in test [5] it was 90.4% (inactive); in test [6] (setting [9]) it was 80.1%; in test [6] (setting [10]) it was 90.4%. In addition, the Her2 level in test [2] was 119% (inactive). Further, the differential viability (reversal) in test [6] (H69AR cells + 2 uM doxorubicin) was 10.3% (inactive). In addition, the inhibition in test [7] is -4.49% (inactive); in test [8], 4.67% (inactive).
Regarding `COCCn1nnnc1CN(Cc1cccnc1)Cc1cc2cc(OC)ccc2[nH]c1=O`, the viability was 91% in test [1]; 91% (inactive) in test [3]; 98.6% (inactive) in test [4]; 88.3% (inactive) in test [5]; 79.5% in test [6] (setting [9]); 88.3% in test [6] (setting [10]). For the same molecule, the Her2 level in test [2] was 75% (inactive). Further, the differential viability (reversal) in test [6] (H69AR cells + 2 uM doxorubicin) is 8.82% (inactive). In addition, the inhibition is -7.07% (inactive) in test [7] and 4.26% (inactive) in test [8].
Take `CCCN(C(=O)CSc1nnc(-c2ccoc2C)n1N)C1CCS(=O)(=O)C1` (stereo not given): the viability in test [1] was 86.5%; in test [3] it was 86.5% (inactive); in test [4] it was 79.7% (inactive); in test [5], 94.8% (inactive); in test [6] (setting [9]) it was 86.9%; in test [6] (setting [10]) it was 94.8%. Also, the Her2 level in test [2] is 88.5% (inactive). Also, the differential viability (reversal) in test [6] (H69AR cells + 2 uM doxorubicin) is 7.94% (inactive). For the same molecule, the inhibition in test [7] was -2.6% (inactive); in test [8] it was 2.13% (inactive).
Consider `CC(C)CC(c1nnnn1CC1CCCO1)N1CCN(Cc2ccc3c(c2)OCO3)CC1` (stereo not given), for which the viability in test [1] was 86.5%; in test [3], 86.5% (inactive); in test [4] it was 90% (inactive); in test [5], 96.7% (inactive); in test [6] (setting [9]) it was 88.2%; in test [6] (setting [10]), 96.7%. Moreover, the Her2 level in test [2] was 70% (inactive). For the same molecule, the differential viability (reversal) in test [6] (H69AR cells + 2 uM doxorubicin) is 8.46% (inactive). In addition, the inhibition in test [7] is -6.08% (inactive); in test [8], -9.34% (inactive).
Turning to `O=c1c2ccccc2cnn1-c1nc2ccccc2s1`, the viability in test [1] is 91%; in test [3], 91% (inactive); in test [4], 63.6% (inactive); in test [5], 81.6% (inactive); in test [6] (setting [9]) it was 81.4%; in test [6] (setting [10]), 81.6%. In test [2], the Her2 level is 73% (inactive). Moreover, in test [6] (H69AR cells + 2 uM doxorubicin), the differential viability (reversal) is 0.15% (inactive). Also, the inhibition in test [7] is -7.3% (inactive); in test [8] it was -3.33% (inactive).
Take `CNC(=O)Nc1cccc(C(F)(F)F)c1`: the viability is 105% in test [1]; 105% (inactive) in test [3]; 93% (inactive) in test [4]; 93.6% (inactive) in test [5]; 100% in test [6] (setting [9]); 93.6% in test [6] (setting [10]). The Her2 level in test [2] was 82.5% (inactive). In addition, in test [6] (H69AR cells + 2 uM doxorubicin), the differential viability (reversal) was -6.37% (inactive). Also, the inhibition in test [7] is -4.08% (inactive); in test [8], 0% (inactive).
For the molecule `COc1cccc(N2CCN(C(=O)C3C4C=CC5(CN(Cc6ccccc6Cl)C(=O)C35)O4)CC2)c1` (stereo not given), the viability is 83.5% in test [1]; 83.5% (inactive) in test [3]; 78.6% (inactive) in test [4]; 100% (inactive) in test [5]; 91.3% in test [6] (setting [9]); 100% in test [6] (setting [10]). In addition, in test [2], the Her2 level was 97% (inactive). Besides, the differential viability (reversal) in test [6] (H69AR cells + 2 uM doxorubicin) is 9.13% (inactive). Further, the values for the inhibition in test [7] and in test [8] were -3.42% (inactive) and -6.17% (inactive), respectively.
As to `CCN1CCc2c(C#N)c(N3CCOCC3)nc(NCc3ccccc3)c2C1`, the viability was 84.5% in test [1]; 84.5% (inactive) in test [3]; 88.4% (inactive) in test [4]; 81.3% (inactive) in test [5]; 77.8% in test [6] (setting [9]); 81.3% in test [6] (setting [10]). Besides, the Her2 level in test [2] was 88% (inactive). Further, in test [6] (H69AR cells + 2 uM doxorubicin), the differential viability (reversal) is 3.46% (inactive). The inhibition in test [7] was -6.03% (inactive); in test [8], -4.76% (inactive).
Regarding `COc1ccc(C(CC(=O)O)NC(=O)c2ccccc2)cc1OC` (stereo not given), the viability in test [1] is 110%; in test [3], 110% (inactive); in test [4], 94.6% (inactive); in test [5], 83.6% (inactive); in test [6] (setting [9]) it was 90.1%; in test [6] (setting [10]) it was 83.6%. Also, the Her2 level in test [2] was 101% (inactive). Moreover, the differential viability (reversal) in test [6] (H69AR cells + 2 uM doxorubicin) was -6.46% (inactive). The inhibition was 0.78% (inactive) in test [7] and -6.33% (inactive) in test [8].
Take `CCc1nc(C)c(C#N)c2cc(OC)c(OC)cc12`: the viability was 103% in test [1]; 103% (inactive) in test [3]; 77.8% (inactive) in test [4]; 82.4% (inactive) in test [5]; 74% in test [6] (setting [9]); 82.4% in test [6] (setting [10]). In addition, in test [2], the Her2 level was 90% (inactive). Also, the differential viability (reversal) in test [6] (H69AR cells + 2 uM doxorubicin) was 8.46% (inactive). Also, the inhibition is -0.91% (inactive) in test [7] and 3.93% (inactive) in test [8].
Regarding `C=CCn1c(Cc2cccs2)nnc1SCC(=O)Nc1ccc(OC)c(OC)c1`, the viability was 108% in test [1]; 108% (inactive) in test [3]; 89.6% (inactive) in test [4]; 85.3% (inactive) in test [5]; 90.3% in test [6] (setting [9]); 85.3% in test [6] (setting [10]). Further, the Her2 level in test [2] was 109% (inactive). Also, the differential viability (reversal) in test [6] (H69AR cells + 2 uM doxorubicin) was -5.02% (inactive). For the same molecule, the results for the inhibition in test [7] and in test [8] were -5.06% (inactive) and 0% (inactive), respectively.
With `O=C(c1ccccc1)c1coc2ccc(O)c(CN3CCOCC3)c12`, the viability in test [1] was 78.5%; in test [3], 78.5% (inactive); in test [4], 115% (inactive); in test [5] it was 88.5% (inactive); in test [6] (setting [9]) it was 97.8%; in test [6] (setting [10]), 88.5%. Further, in test [2], the Her2 level was 75.5% (inactive). Further, in test [6] (H69AR cells + 2 uM doxorubicin), the differential viability (reversal) was -9.25% (inactive). Moreover, the figures for the inhibition in test [7] and in test [8] were -3.42% (inactive) and 5.9% (inactive), respectively.
With `CN1CCN(S(=O)(=O)c2ccc(Sc3nnc(-c4cccs4)n3-c3ccccc3)nc2)CC1`, the viability in test [1] is 120%; in test [3] it was 120% (inactive); in test [4] it was 89.4% (inactive); in test [5], 85.7% (inactive); in test [6] (setting [9]), 82.2%; in test [6] (setting [10]), 85.7%. Moreover, the Her2 level in test [2] was 87.5% (inactive). Moreover, the differential viability (reversal) in test [6] (H69AR cells + 2 uM doxorubicin) was 3.53% (inactive). Also, the inhibition in test [7] was -5.27% (inactive); in test [8], -10% (inactive).
